Reference: ChEMBL document CHEMBL3997766, “Synthesis and pre-clinical studies of new amino-acid ester thiazolide prodrugs” (Eur J Med Chem, 2017)

Legend:
Rattus norvegicus [1] = assay: AUC (0 to t) in Sprague-Dawley rat assessed as Tizoxanide level at 30 mg/kg, po administered as single dose; type: ADME, organism-based; conditions: in vivo
How it was run: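 Plasma tizoxanide and tizoxanide glucuronide were measured and PK parameters derived. AUCs were dose-corrected to 30 mg/kg for bioavailability.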

Rattus norvegicus [2] = assay: Cmax in Sprague-Dawley rat assessed as Tizoxanide-glucuronide level in plasma at 6 mg/kg, iv administered as single dose; type: ADME, organism-based; parameters: dose 6 mg/kg, route intravenous; conditions: in vivo
How it was run: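 Rats in groups of three received one compound as a single oral dose (30 mg/kg) or a single intravenous injection (6 mg/kg), with four compounds studied separately. Serial blood samples were drawn at 5, 10, 15 and 30 min and at 1, 2, 4, 8, 23 and 24 h post-dose. Plasma parent drug and metabolites were quantified and PK parameters were derived.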

Rattus norvegicus [3] = assay: Elimination half life in Sprague-Dawley rat assessed as Tizoxanide level in plasma at 6.3 mg/kg, iv administered as single dose; type: ADME, organism-based; conditions: in vivo
Rattus norvegicus [4] = assay: Neurotoxicity in Sprague-Dawley rat assessed as labored breathing at 1000 mg/kg administered as single dose via oral gavage after 4 to 24 hrs; type: toxicity, organism-based; conditions: in vivo
How it was run: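 Three groups of 10 rats (5M/5F) received a single dose by oral gavage of 100, 300 or 1000 mg/kg, and an untreated group served as control. Clinical signs of CNS effects were recorded at 4 and 24 h after treatment.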

Rattus norvegicus [5] = assay: Toxicity in Sprague-Dawley rat assessed as effect on respiratory rate by measuring breaths per minute at 100 to 1000 mg/kg administered as single dose via oral gavage; type: organism-based; conditions: in vivo
How it was run: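 Respiratory safety study: conscious rats, 3 groups of 6 (3M/3F), given single oral-gavage doses of 100, 300 or 1000 mg/kg, with an untreated control group. Respiratory rate (breaths per minute), tidal volume and minute volume were recorded, and mortality was noted.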

Canis familiaris [6] = assay: Toxicity in Beagle dog at 5 to 75 mg/kg, po administered as gelatin capsule qd for 28 consecutive days; type: organism-based, Canis lupus familiaris; conditions: in vivo
Rattus norvegicus [7] = assay: Toxicity in Sprague-Dawley rat assessed as mortality at 100 to 1000 mg/kg administered as single dose via oral gavage; type: organism-based; conditions: in vivo
How it was run: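 CNS safety study in rats: single oral-gavage doses of 100, 300 or 1000 mg/kg to 3 groups of 10 (5M/5F), with an untreated control group. Clinical signs (activity, abdominal tone, breathing, tremors, pain response) were recorded at 4 and 24 h after dosing, and mortality was noted.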

Rattus norvegicus [8] = assay: Toxicity in Sprague-Dawley rat assessed as body weight gain at 75 mg/kg administered as oral gavage qd for 28 consecutive days measured during last 3 weeks of dosing; type: organism-based; conditions: in vivo, 504 h
How it was run: (§1)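 Sub-acute study in Sprague-Dawley rats dosed orally with a suspension at 10, 30 and 75 mg/kg once daily for 28 consecutive days. Four groups of up to 30 rats each (15M/15F).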

Rattus norvegicus [9] = assay: Toxicity in Sprague-Dawley rat assessed as decrease in prothrombine time at 10 to 75 mg/kg administered as oral gavage qd for 28 consecutive days followed by 2 weeks recovery period measured on day 43; type: organism-based; conditions: in vivo, 336 h; how it was run: as §1
Rattus norvegicus [10] = assay: Toxicity in Sprague-Dawley rat assessed as decrease in serum sodium level at 10 to 75 mg/kg administered as oral gavage qd for 28 consecutive days followed by 2 weeks recovery period measured on day 43; type: organism-based; conditions: in vivo, 336 h; how it was run: as §1
Rattus norvegicus [11] = assay: Toxicity in Sprague-Dawley rat assessed as increase in total bilirubin level at 30 to 75 mg/kg administered as oral gavage qd for 28 consecutive days followed by 2 weeks recovery period measured on day 43; type: organism-based; conditions: in vivo, 336 h; how it was run: as §1
Rattus norvegicus [12] = assay: Toxicity in Sprague-Dawley rat assessed as decrease in urine specific gravity at 30 to 75 mg/kg administered as oral gavage qd for 28 consecutive days followed by 2 weeks recovery period measured on day 43; type: organism-based; conditions: in vivo, 336 h; how it was run: as §1
Rattus norvegicus [13] = assay: Toxicity in Sprague-Dawley rat assessed as mixed cell inflammation in stomach at 30 to 75 mg/kg administered as oral gavage qd for 28 consecutive days measured on day 29 by microscopic method; type: organism-based; conditions: in vivo
How it was run: (§2)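 Sub-acute study in Sprague-Dawley rats: 10, 30 or 75 mg/kg given orally once a day for 28 consecutive days as a yellow suspension. There were 4 groups of up to 30 rats each (15M/15F), including a control. Body weight, clinical observations and terminal findings were assessed.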

Rattus norvegicus [14] = assay: Toxicity in Sprague-Dawley rat assessed as erosions in stomach at 30 to 75 mg/kg administered as oral gavage qd for 28 consecutive days measured on day 29 by microscopic method; type: organism-based; conditions: in vivo; how it was run: as §2
Rattus norvegicus [15] = assay: Toxicity in Sprague-Dawley rat assessed as hemorrhage in duodenum at 75 mg/kg administered as oral gavage qd for 28 consecutive days measured on day 29 by microscopic method; type: organism-based; conditions: in vivo; how it was run: as §1
Rattus norvegicus [16] = assay: Toxicity in Sprague-Dawley rat assessed as eosinophilic cytoplasmic bodies in epithelial cells of stomach at 10 to 75 mg/kg administered as oral gavage qd for 28 consecutive days followed by 2 weeks recovery period by microscopic method; type: organism-based; conditions: in vivo, 336 h; how it was run: as §1
Rattus norvegicus [17] = assay: Toxicity in Sprague-Dawley rat assessed as hemorrhage in stomach at 75 mg/kg administered as oral gavage qd for 28 consecutive days followed by 2 weeks recovery period by microscopic method; type: organism-based; conditions: in vivo, 336 h; how it was run: as §1
Rattus norvegicus [18] = assay: Toxicity in Sprague-Dawley rat assessed as mucosal hyperplasia in duodenum at 75 mg/kg administered as oral gavage qd for 28 consecutive days followed by 2 weeks recovery period by microscopic method; type: organism-based; conditions: in vivo, 336 h
How it was run: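 Sub-acute oral toxicity study in Sprague-Dawley rats. The drug was given once daily for 28 consecutive days at 10, 30 or 75 mg/kg, formulated as a suspension. There were 4 groups of up to 30 rats each (15 male, 15 female). The study evaluated systemic exposure to the drug.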

Rattus norvegicus [19] = assay: Toxicity in Sprague-Dawley rat assessed as eosinophilic cytoplasmic bodies in leukocytes of duodenum at 75 mg/kg administered as oral gavage qd for 28 consecutive days followed by 2 weeks recovery period by microscopic method; type: organism-based; conditions: in vivo, 336 h; how it was run: as §1
Rattus norvegicus [20] = assay: Toxicity in Sprague-Dawley rat administered via oral gavage qd for 28 consecutive days; conditions: in vivo; how it was run: as §2
Canis familiaris [21] = assay: Toxicity in Beagle dog assessed as change in food consumption up to 25 mg/kg, po administered as gelatin capsule once daily for 28 days; type: organism-based, Canis lupus familiaris; conditions: in vivo, 672 h
How it was run: (§3)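 Sub-acute study in Beagle dogs dosed orally by gelatin capsule at 5, 15 and 25 mg/kg once a day for 28 consecutive days.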

Canis familiaris [22] = assay: Toxicity in Beagle dog up to 25 mg/kg, po administered as gelatin capsule once daily for 28 days by ophthalmoscopic method; type: organism-based, Canis lupus familiaris; conditions: in vivo, 672 h; how it was run: as §3
Canis familiaris [23] = assay: Cardiotoxicity in Beagle dog up to 25 mg/kg, po administered as gelatin capsule once daily for 28 days measured 1 hr post last dose on one of last 3 days of dosing; type: toxicity, organism-based, Canis lupus familiaris; conditions: in vivo
How it was run: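 Beagle dogs received the drug orally in a single gelatin capsule at 5, 15 or 25 mg/kg once daily for 28 consecutive days in a sub-acute toxicity study assessing systemic exposure.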

Canis familiaris [24] = assay: Toxicity in Beagle dog assessed as effect on hematology up to 25 mg/kg, po administered as gelatin capsule once daily for 28 days measured on day 29; type: organism-based, Canis lupus familiaris; conditions: in vivo, 672 h; how it was run: as §3
Canis familiaris [25] = assay: Toxicity in Beagle dog assessed as effect on coagulation up to 25 mg/kg, po administered as gelatin capsule once daily for 28 days measured on day 29; type: organism-based, Canis lupus familiaris; conditions: in vivo, 672 h; how it was run: as §3
Canis familiaris [26] = assay: Toxicity in Beagle dog assessed as gross necropsy up to 25 mg/kg, po administered as gelatin capsule once daily for 28 days followed by two weeks of recovery period; type: organism-based, Canis lupus familiaris; conditions: in vivo, 672 h; how it was run: as §3

In the case of `CC(C)(C)[C@H](N)C(=O)Oc1ccccc1C(=O)Nc1ncc([N+](=O)[O-])s1.Cl`, the AUCt (Rattus norvegicus [1]) is reported as 3120 ng·h/mL, the Cmax (Rattus norvegicus [2]) is reported as 7890 ng/mL and the “beta t1/2” value (Rattus norvegicus [3]) is reported as 22.8 min. The Activity (Rattus norvegicus [4]) was “Toxic”, the Activity (Rattus norvegicus [5]) was “Toxic” and the Activity (Canis familiaris [6]) was “Non-Toxic”. For the same compound, the Activity (Rattus norvegicus [7]) was “Non-Toxic”, the Activity (Rattus norvegicus [8]) was “Non-Toxic” and the Activity (Rattus norvegicus [9]) was “Toxic”. The Activity (Rattus norvegicus [10]) was “Toxic”, the Activity (Rattus norvegicus [11]) was “Toxic” and the Activity (Rattus norvegicus [12]) was “Toxic”. For the same compound, the Activity (Rattus norvegicus [13]) was “Toxic”, the Activity (Rattus norvegicus [14]) was “Toxic” and the Activity (Rattus norvegicus [15]) was “Toxic”. For the same compound, the Activity (Rattus norvegicus [16]) was “Non-Toxic”, the Activity (Rattus norvegicus [17]) was “Non-Toxic” and the Activity (Rattus norvegicus [18]) was “Non-Toxic”. For the same compound, the Activity (Rattus norvegicus [19]) was “Non-Toxic”, the NOAEL (Rattus norvegicus [20]) was 10 mg/kg and the Activity (Canis familiaris [21]) was “Non-Toxic”. For the same compound, the Activity (Canis familiaris [22]) was “Non-Toxic”, the Activity (Canis familiaris [23]) was “Non-Toxic” and the Activity (Canis familiaris [24]) was “Non-Toxic”. For the same compound, the Activity (Canis familiaris [25]) was “Non-Toxic” and the Activity (Canis familiaris [26]) was “Non-Toxic”.
